From ChEMBL document CHEMBL2150909, “Imidazo[1,2-a]pyridines: orally active positive allosteric modulators of the metabotropic glutamate 2 receptor” (J Med Chem, 2012) come the findings set out here.

The nature of data set [1]: AUC (0 to infinity) in Sprague-Dawley rat at 10 mg/kg, po and 2.5 mg/kg, iv. As to conditions: plasma. The format is ADME, organism-based. The method in brief:
(§1)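 Rat PK: compounds formulated in 20% HP-β-CD at pH 4 and given orally and intravenously. Values are geometric means of at least two runs ± SEM.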

The nature of data set [2]: Half life in Sprague-Dawley rat at 10 mg/kg, po and 2.5 mg/kg, iv. The class given is ADME, organism-based. As to conditions: in vivo. The method in brief:
as §1

A short description of data set [3]: Drug uptake in SPF Swiss mouse brain at 10 mg/kg, sc after 4 hrs. As to conditions: read-out: Drug uptake. Details: dose 10 mg/kg, route subcutaneous. The format is ADME, organism-based. The method in brief:
(§2)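 Male Swiss SPF mice dosed subcutaneously at 10 mg/kg in 20% HP-β-CD, pH 4. Brain levels measured in ng/g and plasma levels in ng/mL at the stated time, with brain/plasma ratio; geometric mean of at least two runs ± SEM.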

Data set [4] in a line: Oral bioavailability in Sprague-Dawley rat at 10 mg/kg. The format is ADME, organism-based. As to conditions: in vivo. The method in brief: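 Male Sprague-Dawley rats given 10 mg/kg orally and/or 1.25 mg/kg intravenously; compound formulated in 20% HP-β-CD at pH 4. Cmax, tmax, AUC0−inf, t1/2, clearance and oral bioavailability F derived from plasma levels; geometric mean of at least two runs ± SEM.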

A short description of data set [5]: Drug uptake in SPF Swiss mouse brain at 10 mg/kg, sc after 2 hrs. Details: dose 10 mg/kg, route subcutaneous. The settings on record: read-out: Drug uptake. The class given is ADME, organism-based. The method in brief: as §2
The nature of data set [6]: Plasma concentration in SPF Swiss mouse at 10 mg/kg, sc after 2 hrs. The format is ADME, organism-based. Details: dose 10 mg/kg, route subcutaneous. The method in brief:
as §2

Data set [7] in a line: Tmax in Sprague-Dawley rat at 10 mg/kg, po and 2.5 mg/kg, iv. The class given is ADME, organism-based. The settings on record: in vivo. The essentials: as §1
Data set [8] can be described thus: Metabolic stability of human liver microsomes assessed as compound metabolized at 5 uM after 15 mins. The format is ADME, Microsome. The settings on record: read-out: Drug metabolism. The method in brief: (§3)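 Test compound at 5 μM incubated 15 min with rat or human liver microsomes; read-out is percent of compound metabolized.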
On the technique in general: Microsomes from liver hold many membrane-bound enzymes, among them those of drug oxidation.

Data set [9] in a line: Metabolic stability of Sprague-Dawley rat liver microsomes assessed as compound metabolized at 5 uM after 15 mins. As to conditions: read-out: Drug metabolism. The class given is ADME, Microsome. The method in brief: as §3
A short description of data set [10]: Ratio of drug level in brain to plasma of SPF Swiss mouse at 10 mg/kg, sc after 2 hrs. The settings on record: read-out: BPR. The class given is ADME, organism-based. More on the design: dose 10 mg/kg, route subcutaneous. The method in brief: (§4)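 Male Swiss SPF mice, single subcutaneous dose of 10 mg/kg in 20% HP-β-CD at pH 4. Brain levels (ng/g) and plasma levels (ng/mL) measured at the stated time after dosing; brain-to-plasma ratio taken from these. Geometric mean of at least two runs ± SEM.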

The target of data set [11] is T1, Metabotropic glutamate receptor 2 (Homo sapiens, UniProt Q14416). The data set can be described thus: Agonist activity at human mGlu 2 expressed in CHO cells assessed as [35S]GTPgammaS binding by liquid scintillation analysis. The format is functional, cell-based. The method in brief:
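Membranes from butyrate-stimulated (5 mM, 24 h) CHO cells expressing human mGlu2. Preincubated 30 min at 30 °C in HEPES pH 7.4 with NaCl, MgCl2, 50 μM GDP and saponin; modulator 0.3 nM–50 μM, no added glutamate. [35S]GTPγS 0.1 nM final, 30 min at 30 °C, filtered, scintillation counted. Nonspecific binding defined with cold GTP; 11 concentrations in duplicate, ≥3 curves.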
Background: GTPγS is a poorly hydrolysed GTP analogue; its binding reports G protein activation.
Target sequence in this assay (Q14416 whole entry): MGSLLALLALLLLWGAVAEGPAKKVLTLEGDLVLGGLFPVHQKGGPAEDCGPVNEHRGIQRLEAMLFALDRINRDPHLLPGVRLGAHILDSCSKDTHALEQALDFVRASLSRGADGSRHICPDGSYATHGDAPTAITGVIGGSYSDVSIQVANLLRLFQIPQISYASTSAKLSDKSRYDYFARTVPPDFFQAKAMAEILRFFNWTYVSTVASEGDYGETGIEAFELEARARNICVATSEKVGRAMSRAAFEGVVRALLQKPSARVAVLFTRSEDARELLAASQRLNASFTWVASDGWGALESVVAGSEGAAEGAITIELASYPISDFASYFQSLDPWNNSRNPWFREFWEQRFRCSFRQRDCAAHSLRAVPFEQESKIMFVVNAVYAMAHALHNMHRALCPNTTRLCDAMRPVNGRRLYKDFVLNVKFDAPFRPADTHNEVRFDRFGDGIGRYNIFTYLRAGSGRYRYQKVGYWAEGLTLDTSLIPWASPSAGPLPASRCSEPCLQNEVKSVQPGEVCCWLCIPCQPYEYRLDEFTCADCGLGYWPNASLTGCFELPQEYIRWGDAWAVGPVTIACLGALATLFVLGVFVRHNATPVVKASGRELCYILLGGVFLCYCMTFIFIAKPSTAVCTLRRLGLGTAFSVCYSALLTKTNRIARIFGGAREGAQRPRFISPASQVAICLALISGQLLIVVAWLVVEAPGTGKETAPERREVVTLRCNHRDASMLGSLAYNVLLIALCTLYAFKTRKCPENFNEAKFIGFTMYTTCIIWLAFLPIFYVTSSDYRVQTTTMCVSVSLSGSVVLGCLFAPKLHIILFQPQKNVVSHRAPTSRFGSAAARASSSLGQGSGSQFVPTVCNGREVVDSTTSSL

Data set [12] can be described thus: Drug uptake in SPF Swiss mouse brain at 10 mg/kg, sc after 1 hr. The class given is ADME, organism-based. More on the design: dose 10 mg/kg, route subcutaneous. As to conditions: read-out: Drug uptake. The essentials:
as §2

A short description of data set [13]: Cmax in Sprague-Dawley rat at 10 mg/kg, po and 2.5 mg/kg, iv. The format is ADME, organism-based. As to conditions: in vivo. The method in brief: as §1
The nature of data set [14]: Ratio of drug level in brain to plasma of SPF Swiss mouse at 10 mg/kg, sc after 1 hr. As to conditions: read-out: BPR. More on the design: dose 10 mg/kg, route subcutaneous. The format is ADME, organism-based. The essentials: as §4
A short description of data set [15]: Clearance in Sprague-Dawley rat at 10 mg/kg, po and 2.5 mg/kg, iv. The format is ADME, organism-based. As to conditions: in vivo.
Data set [16] has as its target T1, Metabotropic glutamate receptor 2. In words: Agonist activity at human mGlu 2 expressed in CHO cells by PAM assay relative to glutamate. The format is functional, cell-based. The method in brief:
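The assay measured [35S]GTPγS binding to membranes from CHO cells expressing human mGluR2. Cells were butyrate-stimulated (5 mM, 24 h) before membranes were prepared. Membranes were preincubated for 30 min at 30 °C in HEPES pH 7.4 buffer (NaCl, MgCl2, 50 μM GDP) with compound (0.3 nM–50 μM, 11 concentrations) plus EC25 glutamate. [35S]GTPγS (0.1 nM final) was then added for 30 min at 30 °C. Bound label was collected by filtration and counted. Runs were done at least in triplicate with duplicate points, and a four-parameter logistic fit gave the values.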
Target sequence in this assay (Q14416 19-872 limits assumed): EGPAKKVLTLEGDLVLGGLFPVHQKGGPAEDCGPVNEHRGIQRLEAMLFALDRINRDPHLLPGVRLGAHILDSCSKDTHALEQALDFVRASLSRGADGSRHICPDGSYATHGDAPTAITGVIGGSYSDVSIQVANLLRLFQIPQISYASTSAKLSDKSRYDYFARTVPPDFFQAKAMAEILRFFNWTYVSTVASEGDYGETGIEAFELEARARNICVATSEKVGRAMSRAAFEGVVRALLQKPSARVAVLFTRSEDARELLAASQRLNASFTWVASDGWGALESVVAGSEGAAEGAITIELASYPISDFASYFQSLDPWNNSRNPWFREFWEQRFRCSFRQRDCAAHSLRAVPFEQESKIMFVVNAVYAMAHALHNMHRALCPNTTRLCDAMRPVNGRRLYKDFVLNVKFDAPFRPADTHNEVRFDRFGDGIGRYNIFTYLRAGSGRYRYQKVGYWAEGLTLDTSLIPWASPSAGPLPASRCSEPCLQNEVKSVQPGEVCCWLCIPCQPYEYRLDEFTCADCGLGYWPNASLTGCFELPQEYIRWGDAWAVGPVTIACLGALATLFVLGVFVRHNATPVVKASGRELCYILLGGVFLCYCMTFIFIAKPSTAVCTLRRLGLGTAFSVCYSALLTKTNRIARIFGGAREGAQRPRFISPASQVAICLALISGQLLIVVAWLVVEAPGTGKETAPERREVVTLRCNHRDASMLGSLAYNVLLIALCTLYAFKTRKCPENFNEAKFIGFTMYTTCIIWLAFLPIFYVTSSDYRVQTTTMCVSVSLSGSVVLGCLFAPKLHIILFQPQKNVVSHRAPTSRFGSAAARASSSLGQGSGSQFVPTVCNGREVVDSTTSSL

Data set [17] can be described thus: Ratio of drug level in brain to plasma of SPF Swiss mouse at 10 mg/kg, sc after 4 hrs. The class given is ADME, organism-based. Details: dose 10 mg/kg, route subcutaneous. As to conditions: read-out: BPR. The essentials:
as §4

Data set [18] in a line: Plasma concentration in SPF Swiss mouse at 10 mg/kg, sc after 4 hrs. The class given is ADME, organism-based. Details: dose 10 mg/kg, route subcutaneous. The method in brief:
as §2

Data set [19] is described as follows: Plasma concentration in SPF Swiss mouse at 10 mg/kg, sc after 1 hr. The class given is ADME, organism-based. More on the design: dose 10 mg/kg, route subcutaneous. The essentials: as §2

`N#Cc1c(-c2ccc3c(ccn3[C@H]3CC[C@H](O)CC3)c2)ccn2c(CC(F)(F)F)cnc12` displayed a total exposure AUC(0-inf) in data set [1] of 7520 ng·h/mL. The half-life in data set [2] is 2.8 h. In addition, the concentration at 4 h in data set [3] came out at 280 ng/g; in data set [18], 3860 ng/mL. In data set [4], this compound registered a bioavailability of 50%. The concentration at 2 h stood at 469 ng/g in data set [5] and 4500 ng/mL in data set [6]. Moreover, in data set [7], the Tmax was found to be 1.7 h. Also, the metabolised at 0.25 h, 5 µM in [8] was determined as 4%; in data set [9] it was 15%. In addition, the Kp at 2 h in data set [10] was 0.1. Besides, the EC50 in data set [11] stood at 330 nM. The figures for the concentration at 1 h in [12] and in data set [19] were 322 ng/g and 4170 ng/mL, respectively. In data set [13], this compound displayed a Cmax of 1060 ng/mL. For the same compound, the Kp at 1 h in data set [14] stood at 0.1. The same compound had a clearance in [15] of 11.7 mL/min/kg. In data set [16], this compound returned a maximal response (Emax) of 237%. For the same compound, the Kp at 4 h in [17] came to 0.1.

By AUC(0-inf) is commonly meant total exposure, with the tail of the curve extrapolated. Usually half-life stands for the time needed for the level to fall by half in the phase considered. Broadly, the bioavailability is the share of a dose that reaches the circulation, judged against a reference dose that is usually intravenous. A word on the Tmax: it is the time at which the peak concentration occurs. What is called EC50 is the midpoint of the concentration-response curve. Broadly, the Cmax is the peak of the concentration-time curve. Usually Emax stands for the size of the effect at its maximum, as opposed to the concentration needed.
